Screening data: PubChem BioAssay, Sanford-Burnham Center for Chemical Genomics
DNMT1 block – inhibitors of human DNMT1. DNMT1 molecular beacon, Hinp1I cleavage, fluorescence. inhibition (reported as % activation of signal), % at 10 µM. 360,000 tested, 0.83% active; in the data active = inhibition above about 50%
SUMO1-SIM PPI – modulators of human SUMO1-mediated protein-protein interactions; 360,000 tested, 0.33% active; SUMO1 binding to a labelled peptide, TR-FRET, 1 h; AID 602429; inhibition, % at 20 µM; P63165; in the data active = inhibition above about 37%
Target sequence (P63165 whole entry, looked up): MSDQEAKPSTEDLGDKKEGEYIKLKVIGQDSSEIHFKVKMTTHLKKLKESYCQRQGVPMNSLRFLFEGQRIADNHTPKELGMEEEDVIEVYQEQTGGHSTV
STEP inh – inhibitors of human striatal-enriched phosphatase STEP | inhibition, % at 20 µM | AID 588621 | recombinant STEP, OMFP fluorogenic substrate, fluorescence | 360,000 tested, 0.25% active | P54829;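 active = inhibition at 20 µM, scaled per plate between control wells, above about 37%, limit read from the data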;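 also: 0% = DMSO with enzyme and substrate and 100% = substrate only without enzyme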
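material = STEP tyrosine phosphatase | reagent = fluorogenic phosphatase substrate OMFP at 25 µM final | doses = single compound dose of 20 µM, 1% DMSO final | schedule = 20 min reaction, room temperature, in the dark | measured by = fluorescence, 480/540 nm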
LMPTP inh – LMPTP (human) inhibition | P24666 | recombinant LMPTP-A, OMFP fluorogenic substrate, fluorescence intensity | inhibition, % at 20 µM | 360,000 tested, 0.22% active | AID 651560;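 active = compounds that cut the enzyme signal by at least half of the control window in the single-dose screen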;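 also: plate controls were DMSO wells with enzyme plus substrate for no effect and substrate without enzyme for full effect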
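material = LMPTP-A | quantity = 0.625 nM enzyme | reagent = OMFP substrate, 400 µM final | buffer or medium = Bis-Tris pH 6.0, DTT, detergent | detection = endpoint fluorescence intensity from OMFP dephosphorylation | dosing = single 20 µM dose | read-out basis = % inhibition relative to no-enzyme and uninhibited control wells | control set = no-enzyme and uninhibited controls | timing = 50 min at room temperature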
Scp1 inh – Scp-1 (human) phosphatase inhibition; 340,000 tested, 0.88% active; Q9GZU7; Recombinant Scp1, phosphopeptide, malachite green phosphate absorbance; inhibition, % at 20 µM; AID 493091;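 active = inhibition above about 50% at 20 µM, limit read from the data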;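 also: plate controls were DMSO wells with enzyme for no effect and wells lacking enzyme for full effect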
Target sequence (Q9GZU7 76-261 limits assumed): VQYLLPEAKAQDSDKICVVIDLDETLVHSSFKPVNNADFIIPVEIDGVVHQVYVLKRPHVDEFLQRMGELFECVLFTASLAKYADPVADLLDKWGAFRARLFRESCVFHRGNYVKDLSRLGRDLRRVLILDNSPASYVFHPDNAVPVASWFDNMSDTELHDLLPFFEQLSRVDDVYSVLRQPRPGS
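Test system – truncated SCP-1 phosphatase (76-261aa) · Reagent – Phosphorylated 17-residue peptide substrate · Incubation – 45 min room-temperature reaction, 5 min colour, 30 min stabiliser · Detection – colorimetric phosphate reagent with accelerator and stabiliser, absorbance at 630 nm · Measure – % inhibition at 20 µM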
CSN deneddyl inh – inhibitors of human CSN-mediated cullin deneddylation. 360,000 tested, 0.38% active. Purified CSN, SCF-Nedd8-OG deneddylation, fluorescence polarization. AID 651999. inhibition, % at 12.5 µM;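 active = pattern-corrected inhibition above about 35%, with an unprinted fluorescence ratio check between 0.5 and 1.5, limit read from the data, passing the limit was not always enough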;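 also: 0% = enzyme with substrate and 100% = substrate without enzyme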
Target sequence (Q92905 whole entry, looked up, one chain of several): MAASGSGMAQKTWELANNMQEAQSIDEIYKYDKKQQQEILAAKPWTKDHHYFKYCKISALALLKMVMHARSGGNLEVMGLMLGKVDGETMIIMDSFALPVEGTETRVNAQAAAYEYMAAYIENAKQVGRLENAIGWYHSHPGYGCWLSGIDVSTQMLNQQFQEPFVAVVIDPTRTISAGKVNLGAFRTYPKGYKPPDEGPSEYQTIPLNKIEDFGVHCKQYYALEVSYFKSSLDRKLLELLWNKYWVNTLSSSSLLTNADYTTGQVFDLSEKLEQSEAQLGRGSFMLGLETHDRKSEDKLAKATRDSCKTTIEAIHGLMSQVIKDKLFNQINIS
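Assay system: HEK293T-derived human Csn5 enzyme; quantity: 0.24 nM enzyme; medium: Tris/NaCl/DTT buffer, pH 7.5; also added: substrate SCFSkp2-Nedd8OG, 10 nM; doses: 12.5 µM compound; schedule: 90 min reaction at room temperature; signal: FP; read-out: % inhibition of substrate cleavage by Csn5; benchmarks: substrate-only high control, full reaction low control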
Beacon interf DR – beacon fluorescence artifact, dose response counter-screen; AID 602382; 200 tested, under 10 active; IC50, µM; molecular beacon fluorescence, spectral interference counter-screen; shares compounds with DNMT1 block; call rule not given here
DNMT1 confirm – DNMT1 inhibition confirmation, single concentration. shares compounds with DNMT1 block. DNMT1 molecular beacon HinP1I cleavage, fluorescence. inhibition, % at 10 µM. 2,300 tested, 8% active;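 active = average inhibition of at least 30% in the single-concentration confirmation test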
DNMT1 interf – beacon fluorescence artifact counter-screen; DNMT1 molecular beacon spectral interference counterscreen, fluorescence 485/520; AID 602387; activation (fluorescence interference), % at 10 µM; shares compounds with DNMT1 block; 2,300 tested, 1% active;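 active = activation of at least 30% at 10 µM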;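 also: DNMT1 catalytic domain with a HinP1I cleavage step and a FAM/dabcyl DNA beacon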
* hit, by the source's call; nt = not tested or not shown; ! = not confirmed by another sample. In the library only some 1.9% were active in any assay of this set; here they are far more common.

SMILES	DNMT1 block	SUMO1-SIM PPI	STEP inh	LMPTP inh	Scp1 inh	CSN deneddyl inh	DNMT1 confirm	DNMT1 interf	others
COC(=O)CCCn1nc(NC(=O)c2ccco2)cc1C	-2	4	-1	-1	-4	4	nt	nt
COc1ccc2oc(C(=O)OCC(=O)N(CCC#N)c3ccccc3)c(C)c2c1	-5	6	0	1	-7	1	nt	nt
O=C(Nc1sc2c(c1C(=O)O)CCC2)C(=O)N1CCOCC1	61*	5	11	5	43	11	6	2
COc1ccc(/C=C2\C(=O)NC(=O)c3ccccc32)cc1OC	74*	8	7	10	0	16	-2	1
Cc1cc(C)c(C)c(S(=O)(=O)N2CCN(c3ncnc4ccccc34)CC2)c1C	75*	7	6	9	5	3	0	2
Cn1c(=O)c2[nH]c(Nc3ccccc3)nc2n(C)c1=O	0	4	-1	-1	-8	3	nt	nt
COc1ccc(CNC(=O)CN(C)Cc2ccc(C(C)(C)C)cc2)cc1	4	5	4	0	-12	-2	nt	nt
COc1cccc(CNC(=O)c2ccc(F)c(S(=O)(=O)N3CCCCC3)c2)c1	-3	0	1	0	nt	9	nt	nt
Fc1ccccc1CN1CCC(Cc2ccccc2)CC1	70*	0	0	-2	6	-2	5	5
O=C(COc1ccccc1[N+](=O)[O-])NCCCN1CCCC1=O	4	-4	-1	-1	-6	1	nt	nt
CSc1ccc(C2C(C#N)=C(N)N(c3ccccc3)C3=C2C(=O)CCC3)cc1 (stereo not drawn)	-4	-4	7	3	-4	4	nt	nt
O=C(NNC(=O)C(Cl)Cl)c1cnn(-c2ccccc2)c1C(F)(F)F	0	3	0	-2	1	-3	nt	nt
Cc1ccc(-c2nnc(-c3ccc(NC(=O)Cc4cccs4)cc3)o2)cc1	49	-1	4	4	37	6	7	-1
COc1cc(NC(=O)C2CCC(CNc3c(N4CCC(C)CC4)c(=O)c3=O)CC2)cc(OC)c1 (stereo not drawn)	-3	8	0	-1	-10	-1	nt	nt
Cc1nnc(NC(=O)C2CC(=O)N(c3ccc4c(c3)OCCO4)C2)s1 (stereo not drawn)	6	-4	-2	0	1	3	nt	nt
Cc1ccc(/C=C2/NC(=O)N(Cc3ccc(Br)cc3)C2=O)o1	-13	-8	2	0	-5	-1	nt	nt
CNc1ccc(Br)cc(C(=O)/C=C/c2cccc(OC)c2)c1=O	25	12	8	17	-2	21	nt	nt
CCOC(=O)C1=C(C)NC(C)=C(C(=O)OCC)C1C(=O)OCC(=O)N(C)Cc1ccccc1	2	-2	-3	-2	-12	-6	nt	nt
O=C(NCCCN1CCOCC1)c1ccc2c(=O)n(-c3ccc(F)c(Cl)c3)c(=S)[nH]c2c1	1	1	1	0	2	5	nt	nt
CCCCn1c(SCC(=O)NCc2ccco2)nc2ccccc2c1=O	1	2	0	1	-5	5	nt	nt
Cc1ccc2oc(-c3ccc(C)c(NC(=O)Cc4cccs4)c3)nc2c1	52*	4	-1	-1	-4	5	2	0
CCN(CC(=O)Nc1c(F)cccc1F)C(=O)c1ccc(Cl)c(S(=O)(=O)N2CCCCC2)c1	0	3	2	0	-4	1	nt	nt
Brc1ccc(C2=Nn3c(nnc3-c3cccnc3)SC2)s1	62*	-8	36	38	4	94*	0	-5
Cc1ccc(O)c(-c2cc(C(=O)Nc3ccc(S(=O)(=O)N4CC(C)OC(C)C4)cc3)[nH]n2)c1 (stereo not drawn)	-12	4	-4	3	-7	0	nt	nt
Cc1ccc(S(=O)(=O)NCCN2CCNC2=O)cc1	1	-4	-2	0	-8	-1	nt	nt
SMILES	DNMT1 block	SUMO1-SIM PPI	STEP inh	LMPTP inh	Scp1 inh	CSN deneddyl inh	DNMT1 confirm	DNMT1 interf	others
COc1ccc(/C=C(\NC(=O)c2ccc(OC)cc2)C(=O)N2CCCCC2)cc1	2	-6	0	-2	1	2	nt	nt
O=C(O)C1C2C=CC(C2)C1C(=O)N1CCc2ccccc21 (stereo not drawn)	6	-3	3	0	-5	5	nt	nt
O=C(CC[C@H]1O[C@@H](n2cnc3c(NC(=O)c4ccccc4)ncnc32)[C@H](O)[C@@H]1O)NCc1nc2ccccc2[nH]1	116*	44*	2	-1	nt	-3	3	4
Cc1cc(C)c2c(N)c3ccccc3nc2n1	67*	-25	1	10	-7	5	26	4
O=C(CN(Cc1ccc(Br)cc1)S(=O)(=O)c1ccccc1)NCc1ccccn1	87*	-3	-1	-1	4	0	4	5
COc1ccc(/C=C(\C#N)c2nc3ccc(C)cc3[nH]2)cc1Oc1ccc(C(F)(F)F)cc1[N+](=O)[O-]	52*	-3	-1	-2	-17	-3	5	-5
Cc1ccc(NC(=O)CN2C(=O)S/C(=C\c3ccccn3)C2=O)cc1C	27	-3	0	1	-2	0	nt	nt
Cc1ccc(-n2nc3c(c2NC(=O)c2ccc(Br)o2)CSC3)c(C)c1	53*	8	5	0	-8	15	14	-5
Cc1cc2cc(CNC(=S)NCc3ccccc3)ccc2n1C	77*	-4	5	19	3	14	2	2
Cc1cc(NS(=O)(=O)c2ccc(NC(=O)Cc3cccs3)cc2)no1	5	2	-2	2	-6	4	nt	nt
Cc1nc(C)c(C(=O)Nc2nc3c(C)cccc3s2)o1	79*	17	7	5	49	19	10	0
Clc1cccc(Cc2c(-c3ccco3)nc3ccc(Br)cn23)c1	68*	5	0	13	nt	28	19	2
COc1ccc(C(=O)Nc2ccc(C)cn2)c(OC)c1	74*	7	1	-1	-9	-1	1	3
